The record followed here is PMC2741613 (Journal of the American Chemical Society, 2009).

Experiment [1] addresses T1, SHP2 (Homo sapiens, UniProt Q06124).
T1 sequence (Q06124 1-593): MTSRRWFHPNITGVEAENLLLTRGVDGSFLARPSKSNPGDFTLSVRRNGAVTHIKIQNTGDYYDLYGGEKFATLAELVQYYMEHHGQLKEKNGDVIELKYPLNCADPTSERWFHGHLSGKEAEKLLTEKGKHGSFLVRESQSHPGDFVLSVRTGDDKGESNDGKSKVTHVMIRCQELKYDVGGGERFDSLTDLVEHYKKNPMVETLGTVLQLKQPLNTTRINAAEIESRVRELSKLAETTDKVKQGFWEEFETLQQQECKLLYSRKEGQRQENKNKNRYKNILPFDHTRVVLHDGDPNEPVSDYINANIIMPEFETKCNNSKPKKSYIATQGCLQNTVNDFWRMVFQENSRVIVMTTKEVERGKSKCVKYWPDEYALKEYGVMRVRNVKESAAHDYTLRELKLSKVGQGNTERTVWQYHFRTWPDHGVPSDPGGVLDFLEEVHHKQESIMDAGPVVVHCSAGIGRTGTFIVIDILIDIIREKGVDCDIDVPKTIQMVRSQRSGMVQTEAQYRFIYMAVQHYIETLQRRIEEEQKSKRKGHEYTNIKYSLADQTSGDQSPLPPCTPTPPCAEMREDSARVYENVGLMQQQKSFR
As to the kind of experiment: PTP activity assay with pNPP, SHP2. The experiment is classed as biochemical. In a few lines: (§1)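 Reactions started by adding enzyme to mixtures with various pNPP and test-compound concentrations. Rates were fitted with an enzyme-kinetics model for Ki.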

Experiment [2] addresses T2, PTP-Meg2 (Homo sapiens, UniProt P43378).
T2 sequence (P43378 1-593): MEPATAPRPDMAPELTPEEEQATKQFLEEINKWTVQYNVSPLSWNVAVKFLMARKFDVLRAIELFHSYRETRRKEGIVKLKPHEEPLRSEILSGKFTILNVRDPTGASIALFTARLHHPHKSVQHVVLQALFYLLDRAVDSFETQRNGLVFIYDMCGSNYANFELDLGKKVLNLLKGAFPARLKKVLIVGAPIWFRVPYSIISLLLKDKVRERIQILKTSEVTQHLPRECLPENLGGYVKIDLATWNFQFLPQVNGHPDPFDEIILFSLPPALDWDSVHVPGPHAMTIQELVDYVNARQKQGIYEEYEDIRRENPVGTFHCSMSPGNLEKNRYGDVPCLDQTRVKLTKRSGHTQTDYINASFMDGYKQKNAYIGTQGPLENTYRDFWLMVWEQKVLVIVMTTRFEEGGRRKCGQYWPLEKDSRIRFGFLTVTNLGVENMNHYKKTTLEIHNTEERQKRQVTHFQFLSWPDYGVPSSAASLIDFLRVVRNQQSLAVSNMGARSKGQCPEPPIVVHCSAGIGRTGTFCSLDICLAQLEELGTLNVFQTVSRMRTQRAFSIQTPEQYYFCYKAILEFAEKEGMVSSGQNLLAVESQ
As to the kind of experiment: PTP activity assay with pNPP, PTP-Meg2. The experiment is classed as biochemical. A digest of the protocol:
as §1

Experiment [3] deals with T3, TC-PTP (Homo sapiens, UniProt P17706).
T3 sequence (P17706 1-415): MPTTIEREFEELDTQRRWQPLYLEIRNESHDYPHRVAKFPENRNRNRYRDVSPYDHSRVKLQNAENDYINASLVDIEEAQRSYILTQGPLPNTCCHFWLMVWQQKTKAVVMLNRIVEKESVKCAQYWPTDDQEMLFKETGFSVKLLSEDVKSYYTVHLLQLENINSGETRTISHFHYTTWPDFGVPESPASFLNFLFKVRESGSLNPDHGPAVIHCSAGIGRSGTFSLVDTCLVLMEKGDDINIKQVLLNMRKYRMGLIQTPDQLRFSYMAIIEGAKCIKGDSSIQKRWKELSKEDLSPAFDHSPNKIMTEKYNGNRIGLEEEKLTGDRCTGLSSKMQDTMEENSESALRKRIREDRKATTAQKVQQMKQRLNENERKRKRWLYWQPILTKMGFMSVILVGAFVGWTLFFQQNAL
As to the kind of experiment: TC-PTP-catalyzed pNPP hydrolysis inhibition. The experiment is classed as biochemical. In a few lines:
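IC50: enzyme added last (10 nM or 0.4 nM final) to 2 mM pNPP (Km) plus varied test compound, 30 min at room temperature, NaOH quench, A405. Reversibility: enzyme preincubated with test compound 30 min before pNPP. Mode/Ki: 0.4 nM enzyme, varied pNPP and inhibitor, kinetic fit.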

Experiment [4] concerns the target T4, PTP1B (Homo sapiens, UniProt P18031).
T4 sequence (P18031 1-435): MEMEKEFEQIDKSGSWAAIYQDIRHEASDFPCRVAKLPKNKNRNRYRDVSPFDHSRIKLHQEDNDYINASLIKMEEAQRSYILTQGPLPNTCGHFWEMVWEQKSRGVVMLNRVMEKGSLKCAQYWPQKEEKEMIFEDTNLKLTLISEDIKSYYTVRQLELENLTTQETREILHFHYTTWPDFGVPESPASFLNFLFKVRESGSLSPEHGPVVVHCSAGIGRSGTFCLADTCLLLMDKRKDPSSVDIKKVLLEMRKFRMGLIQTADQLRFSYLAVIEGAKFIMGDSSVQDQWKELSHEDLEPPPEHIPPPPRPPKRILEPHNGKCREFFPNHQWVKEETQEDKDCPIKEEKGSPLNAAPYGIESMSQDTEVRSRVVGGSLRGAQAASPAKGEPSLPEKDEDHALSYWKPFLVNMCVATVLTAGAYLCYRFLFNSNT
As to the kind of experiment: PTP activity assay with pNPP, PTP1B. The experiment is classed as biochemical. In a few lines:
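Reactions started by adding enzyme (2 nM final) to mixtures with varied pNPP and varied test compound. Rates fitted with an enzyme-kinetics model to give Ki and mode of inhibition.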

Experiment [5] deals with pSrc416 in PTP1B−/− mouse embryo fibroblast cells. Put plainly: Src phosphorylation at Tyr416 in cells. The conditions noted are these: treated for two hours, various concentrations. The experiment is classed as cell-based. In a few lines:
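PTP1B−/− mouse embryo fibroblasts at 80% confluence were exposed to test compound for two hours, then lysed and cleared at 15,000 rpm for 10 min. 30 μg total protein run on SDS-PAGE and blotted to PVDF. Probed with anti-pSrc416, anti-pSrc527 and anti-Src antibodies, HRP-conjugated secondaries.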

For experiment [6], the target named is FAP1 (Homo sapiens, UniProt Q12923). Put plainly: PTP activity assay with pNPP, FAP1. The experiment is classed as biochemical. In a few lines:
as §1

Sequence of FAP1 (Q12923 whole entry, species assumed): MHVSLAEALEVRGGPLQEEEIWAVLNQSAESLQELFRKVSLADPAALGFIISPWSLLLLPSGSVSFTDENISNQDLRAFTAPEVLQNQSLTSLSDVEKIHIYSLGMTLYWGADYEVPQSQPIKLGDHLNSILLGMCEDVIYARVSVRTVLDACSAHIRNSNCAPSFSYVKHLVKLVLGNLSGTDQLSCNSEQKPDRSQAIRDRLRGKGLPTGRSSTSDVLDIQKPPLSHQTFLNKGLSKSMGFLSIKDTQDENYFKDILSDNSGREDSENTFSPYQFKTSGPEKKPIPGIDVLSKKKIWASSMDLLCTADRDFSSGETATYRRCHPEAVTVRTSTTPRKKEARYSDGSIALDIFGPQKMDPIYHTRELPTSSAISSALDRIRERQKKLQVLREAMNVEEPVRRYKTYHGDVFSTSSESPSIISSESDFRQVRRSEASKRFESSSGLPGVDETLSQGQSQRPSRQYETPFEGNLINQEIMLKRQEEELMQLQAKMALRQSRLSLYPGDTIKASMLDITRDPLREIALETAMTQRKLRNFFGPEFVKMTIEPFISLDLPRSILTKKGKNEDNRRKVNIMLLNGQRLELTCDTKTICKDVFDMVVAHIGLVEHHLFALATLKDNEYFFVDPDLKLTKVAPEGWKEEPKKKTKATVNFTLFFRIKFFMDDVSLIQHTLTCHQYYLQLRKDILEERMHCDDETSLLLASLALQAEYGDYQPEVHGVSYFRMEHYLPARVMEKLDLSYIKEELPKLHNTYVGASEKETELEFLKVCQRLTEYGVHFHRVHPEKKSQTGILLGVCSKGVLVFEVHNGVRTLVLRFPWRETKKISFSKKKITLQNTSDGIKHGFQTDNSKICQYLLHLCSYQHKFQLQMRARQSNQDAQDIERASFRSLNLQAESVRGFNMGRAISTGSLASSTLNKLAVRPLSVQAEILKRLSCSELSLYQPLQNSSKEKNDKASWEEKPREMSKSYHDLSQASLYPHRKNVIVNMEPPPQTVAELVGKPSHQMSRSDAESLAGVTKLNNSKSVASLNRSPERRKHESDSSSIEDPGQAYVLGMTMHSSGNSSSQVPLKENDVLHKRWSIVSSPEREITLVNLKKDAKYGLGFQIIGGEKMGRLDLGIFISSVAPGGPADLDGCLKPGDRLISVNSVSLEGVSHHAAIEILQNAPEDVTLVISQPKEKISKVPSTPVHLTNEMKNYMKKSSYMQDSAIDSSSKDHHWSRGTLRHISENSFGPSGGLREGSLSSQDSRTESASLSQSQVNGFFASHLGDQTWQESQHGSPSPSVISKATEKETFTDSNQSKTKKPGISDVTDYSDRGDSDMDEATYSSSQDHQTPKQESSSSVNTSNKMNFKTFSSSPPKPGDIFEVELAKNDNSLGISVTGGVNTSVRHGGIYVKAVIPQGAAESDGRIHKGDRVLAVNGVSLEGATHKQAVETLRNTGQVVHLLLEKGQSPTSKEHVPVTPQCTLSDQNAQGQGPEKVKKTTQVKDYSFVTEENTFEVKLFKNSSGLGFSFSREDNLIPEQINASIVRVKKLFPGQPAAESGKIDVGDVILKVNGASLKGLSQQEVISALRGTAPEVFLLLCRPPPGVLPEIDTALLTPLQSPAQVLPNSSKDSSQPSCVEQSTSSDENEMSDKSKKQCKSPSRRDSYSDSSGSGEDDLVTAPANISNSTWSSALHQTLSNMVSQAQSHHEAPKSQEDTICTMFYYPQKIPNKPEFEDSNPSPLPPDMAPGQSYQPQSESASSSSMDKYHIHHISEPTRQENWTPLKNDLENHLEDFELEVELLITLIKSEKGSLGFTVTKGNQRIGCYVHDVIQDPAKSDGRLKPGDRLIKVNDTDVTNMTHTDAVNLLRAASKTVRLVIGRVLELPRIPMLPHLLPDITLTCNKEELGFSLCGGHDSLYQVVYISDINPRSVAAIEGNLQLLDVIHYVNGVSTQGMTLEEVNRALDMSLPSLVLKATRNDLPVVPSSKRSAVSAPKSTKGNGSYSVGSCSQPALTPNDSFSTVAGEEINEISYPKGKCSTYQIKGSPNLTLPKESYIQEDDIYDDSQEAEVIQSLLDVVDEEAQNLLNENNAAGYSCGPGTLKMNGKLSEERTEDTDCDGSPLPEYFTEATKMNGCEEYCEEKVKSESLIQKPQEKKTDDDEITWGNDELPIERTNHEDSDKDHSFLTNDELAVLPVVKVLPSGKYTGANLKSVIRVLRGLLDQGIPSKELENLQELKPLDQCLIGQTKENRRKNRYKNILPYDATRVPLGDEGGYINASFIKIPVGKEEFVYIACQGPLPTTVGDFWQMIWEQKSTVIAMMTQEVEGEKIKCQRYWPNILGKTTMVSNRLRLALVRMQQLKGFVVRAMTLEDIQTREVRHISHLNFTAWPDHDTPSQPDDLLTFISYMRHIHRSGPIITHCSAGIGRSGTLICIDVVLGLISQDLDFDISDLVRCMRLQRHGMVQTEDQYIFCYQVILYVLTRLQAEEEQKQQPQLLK

The Ki is a dissociation constant, usually derived from enzyme kinetics or from competition with a known ligand. Read a high Ki as weaker binding. In the case of `CCc1ccc(C(=O)NCCCC[C@H](NC(=O)[C@H](Cc2ccc(C(F)(F)P(=O)(O)O)cc2)NC(=O)[C@H](Cc2ccccc2)NC(=O)CO[C@H]2C[C@@H](C)CC[C@@H]2C(C)C)C(N)=O)cc1` [Compound 8], the inhibition constant Ki in experiment [1] is more than 1000 nM; in experiment [2], more than 1000 nM; in experiment [3] (TC-PTP, pNPP substrate), 4.3 ± 0.2 nM; in experiment [4] (PTP1B), 34 ± 2.8 nM; in experiment [6] it was more than 1000 nM. In addition, in experiment [3] (IC50 without or with 30 min preincubation), the “reversibility of TC-PTP inhibition” value was “reversible”. The “mode of TC-PTP inhibition” value in experiment [3] (Lineweaver-Burk analysis, pNPP) is given as “competitive”. The “selectivity for TC-PTP over PTP1B” value in experiment [4] (TC-PTP versus PTP1B) was found to be 8 fold. Further, the “effect on pSrc416 phosphorylation” value in experiment [5] is “dose-dependent increase”.
